STAT1 act = STAT1 signaling activators, primary screen, cell-based, HTS, luciferase reporter; AID 932, 2007; NIH 3T3 STAT1-luciferase reporter, IFN-gamma, luminescence; 100% = IFN-gamma alone, no compound; activation (% of control), % at 5.5 µM; 2.6% of 200,000 active;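 active = activation above the screen-wide mean activation plus 3 SD, cut at about 130% in these data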;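 note: raw ratio to IFN-gamma control signal so 100% means no change and 0% no light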
Cl transport mod = KCC2 cotransporter modulators, thallium flux, primary screen, cell-based, HEK293 KCC2, FluoZin-2 fluorescence, MLSMR; KCC2 cells, thallium flux FluoZin-2 fluorescence; B-score of Tl+ flux slope (higher = more flux/activation; lower = inhibition) at 10 µM; 2.2% of 190,000 active;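 active = thallium flux slope and its plate-corrected score both differing from the plate sample mean at a set confidence after two filtering rounds, in either direction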;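 note: slope of fluorescence scaled to starting intensity during 10 to 20 s after thallium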
Target sequence (Q9H2X9 whole entry, looked up): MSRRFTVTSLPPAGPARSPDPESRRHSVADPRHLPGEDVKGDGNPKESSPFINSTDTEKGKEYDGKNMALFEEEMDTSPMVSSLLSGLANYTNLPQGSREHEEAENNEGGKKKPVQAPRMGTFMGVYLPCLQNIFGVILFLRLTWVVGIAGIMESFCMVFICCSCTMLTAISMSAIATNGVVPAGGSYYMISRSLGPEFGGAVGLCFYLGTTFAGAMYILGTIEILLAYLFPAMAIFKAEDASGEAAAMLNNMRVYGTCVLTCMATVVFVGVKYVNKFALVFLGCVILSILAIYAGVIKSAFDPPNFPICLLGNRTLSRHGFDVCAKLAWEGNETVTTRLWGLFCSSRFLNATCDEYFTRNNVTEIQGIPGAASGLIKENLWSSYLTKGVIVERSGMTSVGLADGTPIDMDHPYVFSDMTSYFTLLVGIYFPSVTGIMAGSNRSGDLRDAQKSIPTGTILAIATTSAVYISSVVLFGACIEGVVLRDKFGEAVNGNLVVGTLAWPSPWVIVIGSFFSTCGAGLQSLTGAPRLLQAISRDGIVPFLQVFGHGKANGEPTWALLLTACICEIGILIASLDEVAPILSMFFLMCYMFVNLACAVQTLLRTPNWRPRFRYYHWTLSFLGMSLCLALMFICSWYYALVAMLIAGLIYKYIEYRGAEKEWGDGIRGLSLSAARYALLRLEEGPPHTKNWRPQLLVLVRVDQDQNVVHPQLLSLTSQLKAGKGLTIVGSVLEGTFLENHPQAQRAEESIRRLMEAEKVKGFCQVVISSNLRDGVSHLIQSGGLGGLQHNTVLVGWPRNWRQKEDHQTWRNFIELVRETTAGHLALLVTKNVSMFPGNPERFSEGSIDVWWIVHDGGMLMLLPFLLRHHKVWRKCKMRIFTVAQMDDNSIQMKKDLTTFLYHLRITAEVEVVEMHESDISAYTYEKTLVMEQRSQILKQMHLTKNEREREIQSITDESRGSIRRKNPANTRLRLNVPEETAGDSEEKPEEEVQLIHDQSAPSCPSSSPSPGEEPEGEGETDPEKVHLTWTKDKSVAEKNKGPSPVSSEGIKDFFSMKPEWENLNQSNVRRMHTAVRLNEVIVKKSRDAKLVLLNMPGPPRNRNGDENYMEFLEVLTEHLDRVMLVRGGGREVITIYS
STAT1 blocker = STAT1 signaling inhibitors, primary screen, cell-based, HTS, luciferase reporter | NIH 3T3 STAT1-luciferase reporter, IFN-gamma, luminescence | inhibition, % at 5.5 µM | 0.35% of 200,000 active | AID 920, 2007;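 active = inhibition above a set limit, the mean inhibition across all tested compounds plus 3 SD, cut at about 34% in these data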;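 note: 0% = IFN-gamma with DMSO and 100% = IFN-gamma with 300 µM nifuroxazide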
STAT3 blocker = IL-6 driven STAT3 reporter inhibitors, primary screen, U3A cells, luciferase, luminescence, MLSCN library | inhibition, % at 5.5 µM | IL-6 STAT3-luciferase reporter; host cell line lacks STAT1 | 0.89% of 190,000 active;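 active = inhibition above the mean inhibition across all screened compounds plus 3 SD, cut at about 44% in these data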;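 note: 0% = DMSO only wells and 100% = 100 µM nifuroxazide control wells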
HSV replic up = enhancers of HSV replication in host cells, fold increase, host cell viability; AID 1956, 2009; HSV replication augmentation in cells; maximum fold increase; 0.005% of 220,000 active; in the data active = maximum fold increase above about 1.5; tested in PC3 cells
STAT3 activator = IL-6 driven STAT3 reporter potentiators, primary screen, U3A cells, luciferase, luminescence, MLSCN library. activation (% of control), % at 5.6 µM. 0.91% of 190,000 active. IL-6 STAT3-luciferase reporter; 100% = signal with IL-6 EC80 alone;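 active = activation above the screen-wide mean of compound activation plus 3 SD, cut at about 130% in these data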;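 note: 0% = background luminescence of wells with medium and substrate only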
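Assay system – human STAT1-deficient U3A cells with stable STAT3-luciferase reporter · Also added – IL-6 (33 ng/mL) · Schedule – compound 1 h, then IL-6 6 h at 37 °C · Technique – reporter luminescence signal · Evaluation – % activation versus median of IL-6-stimulated wells · Benchmarks – IL-6-only wells as 100% reference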
An asterisk follows results filed as active. An excerpt weighted towards active compounds, which were near 5.5% of everything screened.

How did O=c1cc(-c2ccc(F)cc2)oc2ccccc12 do in these assays?
STAT1 act: 133*; Cl transport mod: -0.037; STAT1 blocker: -37; STAT3 blocker: 8; HSV replic up: inactive; STAT3 activator: 97

How did CCCNC(=O)C(=O)NCCC1=CCCCC1 do in these assays?
STAT1 act: 107; Cl transport mod: -0.11; STAT1 blocker: -8; STAT3 blocker: -4; HSV replic up: inactive; STAT3 activator: 104

What do the screens show for `CN1C(=O)C(CC(=O)Nc2ccc(F)cc2)N(Cc2ccco2)C1=S` (stereo unspecified)?
STAT1 act: 96; Cl transport mod: -1.1; STAT1 blocker: 3; STAT3 blocker: 8; HSV replic up: inactive; STAT3 activator: 100

How did COC(=O)c1cc2c(ccn2-c2ccc(F)cc2)n1Cc1ccc(OC)cc1 do in these assays?
STAT1 act: 106; Cl transport mod: -0.011; STAT1 blocker: -7; STAT3 blocker: -13; HSV replic up: inactive; STAT3 activator: 108

What do the screens show for `Fc1ccc2nc(N3CCOCC3)sc2c1`?
STAT1 act: 138*; Cl transport mod: 0.21; STAT1 blocker: -45; STAT3 blocker: 5; HSV replic up: inactive; STAT3 activator: 100

How did O=C(O)/C=C\C(=O)Nc1ccccc1C#Cc1ccccc1 do in these assays?
STAT1 act: 140*; Cl transport mod: -0.073; STAT1 blocker: -44; STAT3 blocker: 18; HSV replic up: inactive; STAT3 activator: 93

Results for COC(=O)c1sccc1NC(=S)Nc1ccc(F)cc1 ?
STAT1 act: 90; Cl transport mod: 1.1; STAT1 blocker: 11; STAT3 blocker: 12; HSV replic up: inactive; STAT3 activator: 92

What do the screens show for `COc1ccc(OCC(=O)Nc2ccc(NC(=O)c3cccs3)c(OC)c2)cc1`?
STAT1 act: 99; Cl transport mod: -0.87; STAT1 blocker: 0; STAT3 blocker: 15; HSV replic up: inactive; STAT3 activator: 90

What do the screens show for `COc1cccc(NC(=O)c2ccc(CN3CCOCC3)cc2)c1`?
STAT1 act: 131*; Cl transport mod: 0.34; STAT1 blocker: -34; STAT3 blocker: 5; HSV replic up: inactive; STAT3 activator: 96

How did CNC(=S)N1CCc2cc(OC)c(OC)cc2C1 do in these assays?
Cl transport mod: 0.61; HSV replic up: inactive

How did CCOC(=O)c1ccccc1NC(=O)N[C@@H](C)C(=O)OC do in these assays?
STAT1 act: 98; Cl transport mod: -3.4*; STAT1 blocker: 0; STAT3 blocker: -1; HSV replic up: inactive; STAT3 activator: 101

Results for CC(=O)c1cnc(Nc2cccc(C)c2)s1 ?
STAT1 act: 134*; Cl transport mod: -0.3; STAT1 blocker: -36; STAT3 blocker: 17; HSV replic up: inactive; STAT3 activator: 92

How did CC(=O)c1c(C)nc(-c2ccc(Cl)cc2)nc1NC(=O)C(C)C do in these assays?
STAT1 act: 93; STAT1 blocker: 7; STAT3 blocker: -11; HSV replic up: inactive; STAT3 activator: 113

Results for c1ccc2c(c1)oc1c(NCCN3CCOCC3)ncnc12 ?
STAT1 act: 98; STAT1 blocker: 2; STAT3 blocker: 1; HSV replic up: inactive; STAT3 activator: 102

How did CC1=C(C(=O)OC(C)C)C(c2cccs2)NC(=S)N1 (stereo unspecified) do in these assays?
STAT1 act: 93; Cl transport mod: -0.36; STAT1 blocker: 7; STAT3 blocker: 4; HSV replic up: inactive; STAT3 activator: 94

Results for Cc1ccc2c(c1)Cc1nc3ccccc3nc1-2 ?
STAT1 act: 44; Cl transport mod: -0.12; STAT1 blocker: 61*; STAT3 blocker: 72*; HSV replic up: inactive; STAT3 activator: 41

Bioassay records: PubChem BioAssay, several laboratories
